{"source": "ChEMBL document CHEMBL3853290", "about": "“Sesquiterpenoids Isolated from Two Species of the Asteriscus Alliance” (J Nat Prod, 2016)", "assay_type_in_all_cases": "functional, cell-based", "key": {"[1]": {"assay": "(§1) Cytotoxicity against human MOLT3 cells assessed as cell growth inhibition after 72 hrs by MTT assay", "conditions": "MOLT-3, 72 h", "method_in_brief": "(§2)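 Cells from DSMZ, grown in RPMI 1640 with 2 mM L-glutamine and 10% heat-inactivated FBS. 1 × 10^4 exponentially growing cells per well exposed to a range of compound concentrations. MTT (0.5 mg/mL) added, 4 h at 37 °C, then 10% SDS in 0.05 M HCl overnight at room temperature in the dark. Absorbance read at 570 nm. IC50 from nonlinear regression, means ± SE of ≥3 independent experiments in triplicate. Etoposide as positive control.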"}, "[2]": {"assay": "Cytotoxicity against human HL60 cells assessed as cell growth inhibition after 72 hrs by MTT assay", "conditions": "HL-60, 72 h", "method_in_brief": "as §2"}, "[3]": {"tested_on": "MOLT-3", "assay": "as §1", "method_in_brief": "as §2"}}, "data": [{"smiles": "C[C@@H]1C(=O)/C=C\\C(C)(C)[C@@H]2C=C(CC[C@@H]1O)C(=O)O2", "values": [{"measurement": "IC50", "setting": "[1]", "result": "> 10", "unit": "µM"}, {"measurement": "IC50", "setting": "[2]", "result": "> 10", "unit": "µM"}]}, {"smiles": "C/C1=C/CC[C@]23O[C@H]2[C@H](OC3=O)C(C)(C)/C=C/C1=O", "values": [{"measurement": "IC50", "setting": "[1]", "result": "> 10", "unit": "µM"}, {"measurement": "IC50", "setting": "[2]", "result": "> 10", "unit": "µM"}]}, {"smiles": "CC1(C)C[C@@H]2C(=O)[C@](C)(O)/C=C\\C[C@@H]3C(=O)O[C@H]1[C@@H]32", "values": [{"measurement": "IC50", "setting": "[1]", "result": "> 10", "unit": "µM"}, {"measurement": "IC50", "setting": "[2]", "result": "> 10", "unit": "µM"}]}, {"smiles": "CCO[C@H]1CCC2=C[C@H](OC2=O)C(C)(C)/C=C\\C(=O)[C@H]1C", "values": [{"measurement": "IC50", "setting": "[1]", "result": "> 10", "unit": "µM"}, {"measurement": "IC50", "setting": "[2]", "result": "> 10", "unit": "µM"}]}, {"smiles": "CC1(C)/C=C\\C(=O)[C@@]2(C)O[C@H]2CCC2=C[C@@H]1OC2=O", "values": [{"measurement": "growth inhibition (GI)", "setting": "[3]", "result": "Dose-dependent effect"}, {"measurement": "IC50", "setting": "[1]", "result": 4.1, "unit": "µM"}, {"measurement": "IC50", "setting": "[2]", "result": 5.4, "unit": "µM"}]}, {"smiles": "COc1cc([C@@H]2c3cc4c(cc3[C@@H](O[C@@H]3O[C@@H]5CO[C@@H](C)O[C@H]5[C@H](O)[C@H]3O)[C@H]3COC(=O)[C@H]23)OCO4)cc(OC)c1O", "note": "[ETOPOSIDE]", "values": [{"measurement": "IC50", "setting": "[1]", "result": 0.7, "unit": "µM"}, {"measurement": "IC50", "setting": "[2]", "result": 0.5, "unit": "µM"}]}]}
